The record followed here is ChEMBL document CHEMBL1133863, “Dual neurokinin NK(1)/NK(2) antagonists: N-[(R,R)-(E)-1-arylmethyl-3-(2-oxo-azepan-3-yl)carbamoyl]allyl-N-methyl-3,5-bis(trifluoromethyl)benzamides and 3-[N'-3,5-bis(trifluoromethyl)benzoyl-N-arylmethyl-N'-methylhydrazino]-N-[(R)-2-oxo-azepan-3-yl]propionamides” (Bioorg Med Chem Lett, 2001).

Molecules are shown by their SMILES. pIC50: −log10 of the molar value.

For this assay, the target named is T1, Substance-K receptor (Homo sapiens, UniProt P21452).
T1 sequence (P21452 whole entry): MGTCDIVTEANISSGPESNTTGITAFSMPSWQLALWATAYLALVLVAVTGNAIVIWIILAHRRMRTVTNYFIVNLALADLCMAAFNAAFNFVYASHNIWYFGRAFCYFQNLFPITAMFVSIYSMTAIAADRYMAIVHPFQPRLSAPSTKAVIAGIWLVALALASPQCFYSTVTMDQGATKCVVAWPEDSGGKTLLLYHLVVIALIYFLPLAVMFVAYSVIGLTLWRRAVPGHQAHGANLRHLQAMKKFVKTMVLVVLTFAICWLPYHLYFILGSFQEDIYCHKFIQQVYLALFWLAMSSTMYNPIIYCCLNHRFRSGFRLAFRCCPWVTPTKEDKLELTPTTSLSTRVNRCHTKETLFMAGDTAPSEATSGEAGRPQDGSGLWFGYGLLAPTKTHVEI
As to the kind of experiment: In vitro binding affinity for Tachykinin receptor 2 of human-CHO cells using 125 I-NKA radioligand. Format: cell-based. The procedure, abridged:
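Whole CHO cells stably expressing recombinant human NK2 receptor (3×10^5 per well) incubated 20 min at room temperature with 0.05 nM [125I]-NKA (2200 Ci/mmol) and a range of test concentrations in 20 mM HEPES pH 7.4 with 2 mM MnSO4 and 6 mM MgCl2. Nonspecific binding defined with 50 nM NKA. Rapid filtration, four ice-cold Tricine washes, scintillation counting; triplicate samples.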
In general, pIC50 refers to the negative decadic logarithm of the IC50, by convention in mol/L. A higher pIC50 goes with a low IC50. As for `CN(C(=O)c1cc(C(F)(F)F)cc(C(F)(F)F)c1)[C@@H](/C=C/C(=O)N[C@@H]1CCCCNC1=O)Cc1cc(Br)c(Br)s1`, the pIC50 is 7.59.
Turning to `CN(C(=O)c1cc(C(F)(F)F)cc(C(F)(F)F)c1)[C@@H](/C=C/C(=O)N[C@@H]1CCCCNC1=O)Cc1ccc2ccccc2c1`, the pIC50 is 7.22. This pIC50 is 0.37 log units lower than that of the molecule before.
As to `CN(C(=O)c1cc(C(F)(F)F)cc(C(F)(F)F)c1)N(CCC(=O)N[C@@H]1CCCCNC1=O)Cc1ccc2ccccc2c1`, the pIC50 was 7.26.
Take `CN(C(=O)c1cc(C(F)(F)F)cc(C(F)(F)F)c1)[C@@H](/C=C/C(=O)N[C@@H]1CCCCNC1=O)Cc1cc(Cl)c(Cl)s1`: the pIC50 is 7.77.
Take `CN(C(=O)c1cc(C(F)(F)F)cc(C(F)(F)F)c1)[C@@H](/C=C/C(=O)NC1CCCCCC1)Cc1ccc(Cl)cc1`: the pIC50 is 6.69.
`CN(C(=O)c1cc(C(F)(F)F)cc(C(F)(F)F)c1)N(CCC(=O)N[C@@H]1CCCCNC1=O)Cc1cc(Br)c(Br)s1` had a pIC50 of 7.71.
Next, `CN(C(=O)c1cc(C(F)(F)F)cc(C(F)(F)F)c1)[C@@H](/C=C/C(=O)NC1(C(N)=O)CCCCC1)Cc1ccc(Cl)cc1`: 7.18.
With `CN(C(=O)c1cc(C(F)(F)F)cc(C(F)(F)F)c1)[C@@H](/C=C/C(=O)N[C@@H]1CCCCNC1=O)Cc1cn(C)c2ccccc12`, the pIC50 was 7.62.
Turning to `CN(C(=O)c1cc(C(F)(F)F)cc(C(F)(F)F)c1)N(CCC(=O)N[C@@H]1CCCCNC1=O)Cc1ccc(Cl)c(Cl)c1`, the pIC50 is 8.26. This pIC50 lies 0.64 log units higher than the previous one.
For `CN(C(=O)c1cc(C(F)(F)F)cc(C(F)(F)F)c1)[C@@H](/C=C/C(=O)N[C@@H]1CCCCNC1=O)Cc1ccc(Cl)c(Cl)c1` [DNK333], the pIC50 was 8.26.
